Experimental data published in PMC10053980 (ACS infectious diseases, 2023).
Read-outs that look alike come from different tables or passages of the source.

Legend:
[1] = system: PfeEF2^Y186N (DDD107498-resistant); experiment: [3H]-hypoxanthine incorporation assay, cross-resistance panel; type: cell-based, Plasmodium falciparum
NF54 = experiment: as above; type: cell-based; settings: Plasmodium falciparum, NF54, read-out: (S)-SW703 EC50
[2] = system: PfCARL^S1057T (S)-SW703-resistant Dd2 clones; experiment: Asexual blood-stage EC50; type: cell-based, Plasmodium falciparum
Dd2 = experiment: [3H]-hypoxanthine incorporation assay, cross-resistance panel; type: cell-based, Plasmodium falciparum
K1 = experiment: as above; type: cell-based, Plasmodium falciparum
[3] = system: PfCytB^I22L (ELQ300-resistant); experiment: as above; type: cell-based, Plasmodium falciparum
[4] = system: PfACT^Q116K (S)-SW703-resistant Dd2 clone; experiment: Asexual blood-stage EC50; type: cell-based, Plasmodium falciparum; settings: for EC50: Plasmodium falciparum
How it was run: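 Cloned resistant parasites were exposed to test compound or KAF156 over a concentration range for 72 h at 37 °C (2% hematocrit, 0.5% parasitemia, 0.5% DMSO). Freeze–thaw was followed by SYBR Green lysis and fluorescence at 485/535 or 528 nm. EC50 was fitted by four-parameter regression. Fold shift is relative to the Dd2 parent. Technical triplicates, at least three independent experiments.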

[5] = system: P. falciparum strain NF54 stage V gametocytes, female gametes; experiment: Dual gamete formation assay; type: cell-based; settings: Plasmodium falciparum, NF54, read-out: Inhibition of female gamete formation
[6] = system: PfCARL^I1139K (KAF156-selected); experiment: [3H]-hypoxanthine incorporation assay, cross-resistance panel; type: cell-based, Plasmodium falciparum; settings: PfCARL^I1139K relative to parent line Dd2
How it was run: (§1)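 Cross-resistance was measured by a modified [3H]-hypoxanthine incorporation assay. Fold differences for lab-generated resistant lines are relative to the Dd2 parent. Values are means from two independent experiments.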

HepG2 cytotoxicity = type: cell-based; settings: human, HepG2 cells
How it was run: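 HepG2 cells (600 per well) in EMEM with 5% heat-inactivated FBS and 2 mM glutamine received test compound and were incubated 72 h at 37 °C, 5% CO2. Viability was read by CellTiter Glo (intracellular ATP). CD437 and methotrexate served as positive controls. Two biological runs, each in technical triplicate.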

in vitro = in vitro ADME; settings: human, microsomes
Dd2-Polδ (parent) = experiment: Asexual blood-stage EC50; type: cell-based; settings: Plasmodium falciparum, DD2, read-out: (S)-SW703 EC50
How it was run: (§2)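 Ring-stage parasites (2% hematocrit, 0.5% parasitemia, final DMSO 0.5%) were exposed to a concentration range for 72 h at 37 °C, 5% CO2. Plates were frozen for at least 16 h and thawed, then SYBR Green lysis buffer was added. Fluorescence was read at 485 nm excitation and 535/528 nm emission. DSM265 (0.8–100 nM) served as plate control. EC50 came from four-parameter nonlinear regression, in technical triplicates with at least 3 biological replicates.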

PfD10 attB + yDHODH = experiment: Asexual blood-stage growth inhibition; type: cell-based, Plasmodium falciparum; settings: Saccharomyces cerevisiae, read-out: PfD10 attB + yDHODH EC50
How it was run: as §2

[7] = system: P. berghei liver stage (Pb-Luc sporozoites); experiment: Liver stage activity assay; type: cell-based; settings: Plasmodium berghei, read-out: Liver-stage EC50
[8] = system: P. falciparum Dd2 (PfDd2, parent); experiment: Asexual blood-stage growth inhibition; type: cell-based; settings: Plasmodium falciparum
7G8 = experiment: [3H]-hypoxanthine incorporation assay, cross-resistance panel; type: cell-based, Plasmodium falciparum
[9] = system: PfCARL^L830I (S)-SW703-resistant Dd2 clones; experiment: Asexual blood-stage EC50; type: cell-based, Plasmodium falciparum
RF12 (PH-1263-C) = experiment: [3H]-hypoxanthine incorporation assay, cross-resistance panel; type: cell-based, Plasmodium falciparum
TM90C2B = experiment: as above; type: cell-based, Plasmodium falciparum
[10] = system: PfDHODH (DSM265-resistant); experiment: [3H]-hypoxanthine incorporation assay, cross-resistance panel; type: cell-based, Plasmodium falciparum
How it was run: as §1

[11] = system: P. falciparum strain 3D7A; experiment: Two color flow cytometry rate of kill assay; type: cell-based, Plasmodium falciparum; settings: 0, 24 or 48 h exposure at 10X EC50; compared with chloroquine and artesunate
[12] = system: PfCARL^Q821H (S)-SW703-resistant Dd2 clones; experiment: Asexual blood-stage EC50; type: cell-based, Plasmodium falciparum
[13] = system: PfCARL^L1073I C2 clone beta (Polδ mutant); experiment: Asexual blood-stage EC50; type: cell-based, Plasmodium falciparum; settings: for EC50: Plasmodium falciparum
[14] = system: P. falciparum 3D7 (Pf3D7); experiment: Asexual blood-stage growth inhibition; type: cell-based; settings: Plasmodium falciparum, 3D7, 72 h, read-out: Pf3D7 EC50
[15] = system: PfPI4K^S743T (MMV390048-resistant); experiment: [3H]-hypoxanthine incorporation assay, cross-resistance panel; type: cell-based, Plasmodium falciparum
PfD10 attB = experiment: Asexual blood-stage growth inhibition; type: cell-based; settings: Plasmodium falciparum, read-out: PfD10 attB EC50
How it was run: as §2

[16] = system: P. falciparum strain NF54 stage V gametocytes, male gametes; experiment: Dual gamete formation assay; type: cell-based, Plasmodium falciparum; settings: 1 μM, 48 h
physchem = type: physicochemical; settings: kinetic from dmso stock
PfCARL L1073Q mutants = settings: cited from earlier work
[17] = system: PfACT^S242* CRISPR mutant; settings: cited from earlier work
[18] = Flask 3 clone D11, PfCARL^S1057T, vs Dd2 parent
[19] = Plasmodium falciparum, read-out: (S)-SW703 EC50
[20] = Flask 4 clone F2, PfACT^Q116K, vs Dd2 parent
[21] = Flask 1 clone B4, PfCARL^L830I, vs Dd2 parent
[22] = Flask 2 clone F3, PfCARL^Q821H, vs Dd2 parent

Cc1cccc(C)c1CC1CN(C(=O)[C@@H](N)Cc2ccc(O)cc2)C1 [(S)-SW703, (S)-2-amino-1-(3-(2,6-dimethylbenzyl)azetidin-1-yl)-3-(4-hydroxyphenyl)propan-1-one]
(S)-SW703 EC50 fold shift ([1]; PfeEF2^Y186N relative to parent line Dd2): 0.91 fold
EC50 ([1]; {}): 270 ± 25 nM
EC50 (NF54): 340 ± 36 nM
(S)-SW703 EC50 fold shift ([2]; Flask 1 clone G3, PfCARL^S1057T, vs Dd2 parent): 12 fold
(S)-SW703 EC50 fold shift [2, 18]: 15 fold
(S)-SW703 EC50 fold shift ([2]; Flask 3 clone G5, PfCARL^S1057T, vs Dd2 parent): 16 fold
(S)-SW703 EC50 fold shift ([2]; Flask 4 clone D4, PfCARL^S1057T, vs Dd2 parent): 12 fold
(S)-SW703 EC50 fold shift ([2]; Flask 4 clone G3, PfCARL^S1057T, vs Dd2 parent): 14 fold
(S)-SW703 EC50 fold shift (Dd2; Dd2 relative to NF54): 0.88 fold
EC50 (Dd2; Plasmodium falciparum, DD2, read-out: (S)-SW703 EC50): 300 ± 31 nM
(S)-SW703 EC50 fold shift (K1; K1 relative to NF54): 1.0 fold
EC50 (K1; [19]): 350 ± 39 nM
(S)-SW703 EC50 fold shift ([3]; PfCytB^I22L relative to parent line Dd2): 0.75 fold
EC50 ([3]; {}): 230 ± 46 nM
(S)-SW703 EC50 fold shift [4, 20]: 2.3 fold
EC50 ([4]; DD2, read-out: (S)-SW703 EC50): 1900 ± 240 nM
inhibition at 1 µM [5]: 1.2 ± 1.7%
(S)-SW703 EC50 fold shift [6]: > 16.6 fold
CC50 at 72 h (HepG2 cytotoxicity): > 50000 nM
microsomal CLint (in vitro): 197 µL/min/mg
EC50 (Dd2-Polδ (parent)): 930 ± 110 nM
EC50 (PfD10 attB + yDHODH): 1300 nM
EC50 [7]: 570 ± 210 nM
EC50 ([8]; DD2, 72 h, read-out: PfDd2 EC50): 810 ± 150 nM
(S)-SW703 EC50 fold shift (7G8; 7G8 relative to NF54): 1.2 fold
EC50 (7G8; [19]): 410 ± 32 nM
(S)-SW703 EC50 fold shift [9, 21]: 31 fold
(S)-SW703 EC50 fold shift ([9]; Flask 1 clone F9, PfCARL^L830I, vs Dd2 parent): 31 fold
(S)-SW703 EC50 fold shift ([9]; Flask 2 clone C5, PfCARL^L830I, vs Dd2 parent): 32 fold
(S)-SW703 EC50 fold shift ([9]; Flask 2 clone E8, PfCARL^L830I, vs Dd2 parent): 27 fold
EC50 (RF12 (PH-1263-C); [19]): 370 ± 10 nM
(S)-SW703 EC50 fold shift (RF12 (PH-1263-C); RF12 relative to NF54): 1.1 fold
EC50 (TM90C2B; Plasmodium falciparum, TM90C2B, read-out: (S)-SW703 EC50): 370 ± 41 nM
(S)-SW703 EC50 fold shift (TM90C2B; TM90C2B relative to NF54): 1.1 fold
(S)-SW703 EC50 fold shift ([10]; PfDHODH relative to parent line Dd2): 0.95 fold
EC50 ([10]; Plasmodium falciparum, DSM265, read-out: (S)-SW703 EC50): 290 ± 9 nM
Rate of kill (killing kinetics) [11]: fast-killing mechanism
(S)-SW703 EC50 fold shift [12, 22]: 52 fold
(S)-SW703 EC50 fold shift ([12]; Flask 3 clone D7, PfCARL^Q821H, vs Dd2 parent): 60 fold
(S)-SW703 EC50 fold shift ([13]; C2 clone beta, PfCARL^L1073I, vs Dd2-Polδ parent): 9.5 fold
EC50 ([13]; read-out: (S)-SW703 EC50): 8800 ± 1200 nM
EC50 [14]: 780 ± 92 nM
(S)-SW703 EC50 fold shift ([15]; PfPI4K^S743T relative to parent line Dd2): 0.97 fold
EC50 ([15]; {}): 290 ± 42 nM
EC50 (PfD10 attB): 1500 nM
Inhibition of male gamete formation [16]: 18.3%
solubility (physchem; pH 2, simulated gastric fluid): > 34 µg/mL
solubility (physchem; pH 6.5, aqueous buffer): > 34 µg/mL

CC1(C)c2nc(-c3ccc(F)cc3)c(Nc3ccc(Cl)cc3)n2CCN1C(=O)CN [GNF179]
resistance conferred by PfCARL L1073Q (PfCARL L1073Q mutants): did not confer resistance
resistance conferred by PfACT^S242* CRISPR mutant [17]: high-level resistance
fold resistance of parasites bearing PfCARL^Q821H mutations ([12]; cross-resistance of (S)-SW703-resistant clones): about 5 fold

CC1(C)c2nc(-c3ccc(F)cc3)c(Nc3ccc(F)cc3)n2CCN1C(=O)CN [KAF156, reference compound]
resistance conferred by PfCARL L1073Q (PfCARL L1073Q mutants): did not confer resistance
KAF156 EC50 fold shift [2, 18]: 1.5 fold
EC50 ([2]; Plasmodium falciparum, DD2, read-out: KAF156 EC50, Flask 3 clone D11, PfCARL^S1057T): 18 ± 1.8 nM
resistance conferred by PfACT^S242* CRISPR mutant [17]: high-level resistance
KAF156 EC50 fold shift [4, 20]: 1.8 fold
EC50 ([4]; DD2, read-out: KAF156 EC50): 22 ± 4.5 nM
EC50 ([8]; DD2, read-out: KAF156 EC50): 12 ± 1.7 nM
KAF156 EC50 fold shift [9, 21]: 1.8 fold
EC50 ([9]; Plasmodium falciparum, DD2, read-out: KAF156 EC50, Flask 1 clone B4, PfCARL^L830I): 22 ± 3.4 nM
KAF156 EC50 fold shift [12, 22]: 4.7 fold
EC50 ([12]; Plasmodium falciparum, DD2, read-out: KAF156 EC50, Flask 2 clone F3, PfCARL^Q821H): 57 ± 6.6 nM
EC50 ([13]; read-out: KAF156 EC50): 16 ± 2.7 nM
